These results are taken from ChEMBL document CHEMBL5331111, “Synthetic Biology Facilitates Semisynthetic Development of Type V Glycopeptide Antibiotics Targeting Vancomycin-Resistant Enterococcus” (J Med Chem, 2023).

What all share (assay type): functional
One assay relates to Enterococcus faecium. The assay can be described thus: Antibacterial activity against vancomycin-resistant Enterococcus faecium ATCC 700221 assessed as inhibition of bacterial growth by Mueller-Hinton broth based assay.
In another assay the test system is Enterococcus faecalis. The assay can be described thus: Antibacterial activity against vancomycin-resistant Enterococcus faecalis ATCC 51299 assessed as inhibition of bacterial growth by Mueller-Hinton broth based assay.
A further assay relates to Staphylococcus aureus. Briefly: Antibacterial activity against Staphylococcus aureus ATCC 33591 assessed as reduction in bacterial growth by Mueller-Hinton broth based assay. The procedure, abridged: (§1)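 Broth MIC by standard procedure in Mueller-Hinton broth, for both B. subtilis 168 and S. aureus ATCC 33591.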
Assay [1] relates to Mycolicibacterium smegmatis. The assay can be described thus: Antimycobacterial activity against Mycobacterium smegmatis MC2 155 assessed as inhibition of bacterial growth measured after 2 days by resazurin dye based analysis. The following applies: MC2 155, 48 h, time 2 day. The procedure, abridged:
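Strains grown in 7H9 broth with 0.2% glycerol, 10% OADC and 0.05% Tween-80. Inoculum was about 5 × 10^5 CFU/mL, checked by plating on 7H10/OADC agar to be 3–8 × 10^5. Read at 2 days for M. smegmatis and 7 days for M. tuberculosis H37Ra, M. bovis and M. avium. Resazurin 30 μg/mL was then added for one further day. Values are averages of at least two experiments.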
For orientation: Alamar Blue is a resazurin reagent that responds to reducing activity.

For another assay, the system named is Bacillus subtilis. Briefly: Antibacterial activity against Bacillus subtilis 168 assessed as reduction in bacterial growth by Mueller-Hinton broth based assay. The procedure, abridged: as §1

SMILES strings stand for the structures. ≈ marks a conversion by molar mass, not a printed value.

As for `CN1C(=O)[C@@H]2NC(=O)[C@@H]3NC(=O)[C@@H](c4ccc(O)cc4)NC(=O)[C@H](NC(=O)C(Nc4ccc(F)cc4)c4ccc(O)cc4)Cc4c[nH]c5cc(ccc45)-c4cc3cc(c4O)Oc3ccc(cc3)C[C@H]1C(=O)N[C@@H](C(=O)O)c1ccc(O)c(c1)Oc1ccc2cc1` (stereo not given in full), the MIC is 8 µg/mL (≈ 6.58 µM) in the assay on Enterococcus faecium; 8 µg/mL (≈ 6.58 µM) with Enterococcus faecalis; 8 µg/mL (≈ 6.58 µM) in the assay on Staphylococcus aureus; above 128 µg/mL in assay [1]; 2 µg/mL (≈ 1.65 µM) in the assay on Bacillus subtilis.

For `CCCCCCCCNC(C(=O)N[C@@H]1Cc2c[nH]c3cc(ccc23)-c2cc3cc(c2O)Oc2ccc(cc2)C[C@H]2C(=O)N[C@@H](C(=O)O)c4ccc(O)c(c4)Oc4ccc(cc4)[C@@H](NC(=O)[C@@H]3NC(=O)[C@@H](c3ccc(O)cc3)NC1=O)C(=O)N2C)c1ccc(O)cc1` (stereo not given in full), the MIC with Enterococcus faecalis came out at 8 µg/mL (≈ 6.49 µM).

For the molecule `CCCCNC(C(=O)N[C@@H]1Cc2c[nH]c3cc(ccc23)-c2cc3cc(c2O)Oc2ccc(cc2)C[C@H]2C(=O)N[C@@H](C(=O)O)c4ccc(O)c(c4)Oc4ccc(cc4)[C@@H](NC(=O)[C@@H]3NC(=O)[C@@H](c3ccc(O)cc3)NC1=O)C(=O)N2C)c1ccc(O)cc1` (stereo not given in full), the MIC with Staphylococcus aureus stood at 16 µg/mL (≈ 13.6 µM).

`CN1C(=O)[C@@H]2NC(=O)[C@@H]3NC(=O)[C@@H](c4ccc(O)cc4)NC(=O)[C@H](NC(=O)C(Nc4cccc(C(F)(F)F)c4)c4ccc(O)cc4)Cc4c[nH]c5cc(ccc45)-c4cc3cc(c4O)Oc3ccc(cc3)C[C@H]1C(=O)N[C@@H](C(=O)O)c1ccc(O)c(c1)Oc1ccc2cc1` (stereo not given in full): the MIC with Enterococcus faecium was 16 µg/mL (≈ 12.6 µM); in the assay on Enterococcus faecalis, 8 µg/mL (≈ 6.32 µM); in the assay on Staphylococcus aureus it was 8 µg/mL (≈ 6.32 µM); in assay [1] it was above 128 µg/mL; with Bacillus subtilis, 4 µg/mL (≈ 3.16 µM).

On to `CN1C(=O)[C@@H]2NC(=O)[C@@H]3NC(=O)[C@@H](c4ccc(O)cc4)NC(=O)[C@H](NC(=O)C(Nc4ccsc4)c4ccc(O)cc4)Cc4c[nH]c5cc(ccc45)-c4cc3cc(c4O)Oc3ccc(cc3)C[C@H]1C(=O)N[C@@H](C(=O)O)c1ccc(O)c(c1)Oc1ccc2cc1` (stereo not given in full), for which the MIC is 8 µg/mL (≈ 6.65 µM) with Enterococcus faecium; 4 µg/mL (≈ 3.32 µM) in the assay on Enterococcus faecalis; 4 µg/mL (≈ 3.32 µM) with Staphylococcus aureus; above 128 µg/mL in assay [1]; 1 µg/mL (≈ 0.831 µM) in the assay with Bacillus subtilis.

As to `CCCCCCCCCCCNC(C(=O)N[C@@H]1Cc2c[nH]c3cc(ccc23)-c2cc3cc(c2O)Oc2ccc(cc2)C[C@H]2C(=O)N[C@@H](C(=O)O)c4ccc(O)c(c4)Oc4ccc(cc4)[C@@H](NC(=O)[C@@H]3NC(=O)[C@@H](c3ccc(O)cc3)NC1=O)C(=O)N2C)c1ccc(O)cc1` (stereo not given in full), the MIC in the assay on Enterococcus faecalis worked out at 4 µg/mL (≈ 3.14 µM); with Staphylococcus aureus, 16 µg/mL (≈ 12.5 µM).

Regarding `CN1C(=O)[C@@H]2NC(=O)[C@@H]3NC(=O)[C@@H](c4ccc(O)cc4)NC(=O)[C@H](NC(=O)Cc4ccc(O)cc4)Cc4c[nH]c5cc(ccc45)-c4cc3cc(c4O)Oc3ccc(cc3)C[C@H]1C(=O)N[C@@H](C(=O)NCCC[N+]1(C)CCCC1)c1ccc(O)c(c1)Oc1ccc2cc1`, the MIC was 8 µg/mL in the assay on Enterococcus faecium, above 128 µg/mL with Staphylococcus aureus and 1 µg/mL in assay [1].

With `CN1C(=O)[C@@H]2NC(=O)[C@@H]3NC(=O)[C@@H](c4ccc(O)cc4)NC(=O)[C@H](NC(=O)C(Nc4ccccn4)c4ccc(O)cc4)Cc4c[nH]c5cc(ccc45)-c4cc3cc(c4O)Oc3ccc(cc3)C[C@H]1C(=O)N[C@@H](C(=O)O)c1ccc(O)c(c1)Oc1ccc2cc1` (stereo not given in full), the MIC in the assay on Enterococcus faecium was determined as 16 µg/mL (≈ 13.4 µM); with Enterococcus faecalis, 16 µg/mL (≈ 13.4 µM); with Bacillus subtilis, 4 µg/mL (≈ 3.34 µM).

With `CN[C@H](CC(C)C)C(=O)N[C@H]1C(=O)N[C@@H](CC(N)=O)C(=O)N[C@H]2C(=O)N[C@H]3C(=O)N[C@H](C(=O)N[C@H](C(=O)O)c4cc(O)cc(O)c4-c4cc3ccc4O)[C@H](O)c3ccc(c(Cl)c3)Oc3cc2cc(c3O[C@@H]2O[C@H](CO)[C@@H](O)[C@H](O)[C@H]2O[C@H]2C[C@](C)(N)[C@H](O)[C@H](C)O2)Oc2ccc(cc2Cl)[C@H]1O` [VANCOMYCIN], the MIC with Enterococcus faecium was above 128 µg/mL; in the assay with Enterococcus faecalis, 32 µg/mL (≈ 22.1 µM); in assay [1], 4 µg/mL (≈ 2.76 µM); with Bacillus subtilis it was 0.5 µg/mL (≈ 0.345 µM).

As to `CN1C(=O)[C@@H]2NC(=O)[C@@H]3NC(=O)[C@@H](c4ccc(O)cc4)NC(=O)[C@H](NC(=O)C(Nc4cccc(F)c4F)c4ccc(O)cc4)Cc4c[nH]c5cc(ccc45)-c4cc3cc(c4O)Oc3ccc(cc3)C[C@H]1C(=O)N[C@@H](C(=O)O)c1ccc(O)c(c1)Oc1ccc2cc1` (stereo not given in full), the MIC in the assay on Enterococcus faecium is 16 µg/mL (≈ 13 µM); with Enterococcus faecalis, 16 µg/mL (≈ 13 µM); in the assay on Staphylococcus aureus, 16 µg/mL (≈ 13 µM); in assay [1], above 128 µg/mL; with Bacillus subtilis, 8 µg/mL (≈ 6.49 µM).

For the molecule `CN1C(=O)[C@@H]2NC(=O)[C@@H]3NC(=O)[C@@H](c4ccc(O)cc4)NC(=O)[C@H](NC(=O)C(Nc4ccc(O)c(O)c4O)c4ccc(O)cc4)Cc4c[nH]c5cc(ccc45)-c4cc3cc(c4O)Oc3ccc(cc3)C[C@H]1C(=O)N[C@@H](C(=O)O)c1ccc(O)c(c1)Oc1ccc2cc1` (stereo not given in full), the MIC with Enterococcus faecium was 16 µg/mL (≈ 12.8 µM); with Enterococcus faecalis it was 8 µg/mL (≈ 6.42 µM); with Staphylococcus aureus, 16 µg/mL (≈ 12.8 µM); in assay [1], above 128 µg/mL; with Bacillus subtilis it was 4 µg/mL (≈ 3.21 µM).

Regarding `CN1C(=O)[C@@H]2NC(=O)[C@@H]3NC(=O)[C@@H](c4ccc(O)cc4)NC(=O)[C@H](NC(=O)C(NCCS(=O)(=O)O)c4ccc(O)cc4)Cc4c[nH]c5cc(ccc45)-c4cc3cc(c4O)Oc3ccc(cc3)C[C@H]1C(=O)N[C@@H](C(=O)OCCS(=O)(=O)O)c1ccc(O)c(c1)Oc1ccc2cc1` (stereo not given in full), the MIC with Enterococcus faecium, in the assay with Enterococcus faecalis and in the assay with Staphylococcus aureus was above 128 µg/mL each time.

For the molecule `CN(C)CCCNC(=O)[C@@H]1NC(=O)[C@@H]2Cc3ccc(cc3)Oc3cc4cc(c3O)-c3ccc5c(c[nH]c5c3)C[C@@H](NC(=O)C(N)c3ccc(O)cc3)C(=O)N[C@H](c3ccc(O)cc3)C(=O)N[C@H]4C(=O)N[C@@H](C(=O)N2C)c2ccc(cc2)Oc2cc1ccc2O` (stereo not given in full), the MIC with Enterococcus faecium was 2 µg/mL (≈ 1.66 µM).

For the molecule `CNCCNC(=O)[C@@H]1NC(=O)[C@@H]2Cc3ccc(cc3)Oc3cc4cc(c3O)-c3ccc5c(c[nH]c5c3)C[C@@H](NC(=O)C(N)c3ccc(O)cc3)C(=O)N[C@H](c3ccc(O)cc3)C(=O)N[C@H]4C(=O)N[C@@H](C(=O)N2C)c2ccc(cc2)Oc2cc1ccc2O` (stereo not given in full), the values for the MIC (with Enterococcus faecium; in the assay on Enterococcus faecalis; in assay [1]) were 1 µg/mL (≈ 0.849 µM), 4 µg/mL (≈ 3.4 µM) and 0.5 µg/mL (≈ 0.425 µM), respectively.

Regarding `CN1C(=O)[C@@H]2NC(=O)[C@@H]3NC(=O)[C@@H](c4ccc(O)cc4)NC(=O)[C@H](NC(=O)C(NC(=O)OC(C)(C)C)c4ccc(O)cc4)Cc4c[nH]c5cc(ccc45)-c4cc3cc(c4O)Oc3ccc(cc3)C[C@H]1C(=O)N[C@@H](C(=O)O)c1ccc(O)c(c1)Oc1ccc2cc1` (stereo not given in full), the MIC in the assay with Enterococcus faecium amounted to 16 µg/mL (≈ 13.1 µM).

Consider `CN1C(=O)[C@@H]2NC(=O)[C@@H]3NC(=O)[C@@H](c4ccc(O)cc4)NC(=O)[C@H](NC(=O)C(NCCO)c4ccc(O)cc4)Cc4c[nH]c5cc(ccc45)-c4cc3cc(c4O)Oc3ccc(cc3)C[C@H]1C(=O)N[C@@H](C(=O)OCCO)c1ccc(O)c(c1)Oc1ccc2cc1` (stereo not given in full), for which the MIC with Staphylococcus aureus turned out to be 32 µg/mL (≈ 26.5 µM); in assay [1] it was 16 µg/mL (≈ 13.2 µM).

As to `CN1C(=O)[C@@H]2NC(=O)[C@@H]3NC(=O)[C@@H](c4ccc(O)cc4)NC(=O)[C@H](NC(=O)C(NCCCCCCB(O)O)c4ccc(O)cc4)Cc4c[nH]c5cc(ccc45)-c4cc3cc(c4O)Oc3ccc(cc3)C[C@H]1C(=O)N[C@@H](C(=O)OCCCCCCB(O)O)c1ccc(O)c(c1)Oc1ccc2cc1` (stereo not given in full), the MIC with Enterococcus faecalis stood at 64 µg/mL (≈ 46.5 µM).

For orientation: MIC means the lowest concentration that inhibits growth of the organism.
